Source: ChEMBL document CHEMBL3877301 (J Med Chem, 2016)

Key:
Adenosine receptor A2a [1] = biological target: T1, Adenosine receptor A2a (Homo sapiens, UniProt P29274); test: biochemical
Adenosine receptor A3 = biological target: T2, Adenosine receptor A3 (Homo sapiens, UniProt P0DMS8); test: Displacement of [125I]AB-MECA from human adenosine A3 receptor expressed in CHO cell membranes measured after 120 mins by scintillation counting method
T2 sequence (P0DMS8 whole entry): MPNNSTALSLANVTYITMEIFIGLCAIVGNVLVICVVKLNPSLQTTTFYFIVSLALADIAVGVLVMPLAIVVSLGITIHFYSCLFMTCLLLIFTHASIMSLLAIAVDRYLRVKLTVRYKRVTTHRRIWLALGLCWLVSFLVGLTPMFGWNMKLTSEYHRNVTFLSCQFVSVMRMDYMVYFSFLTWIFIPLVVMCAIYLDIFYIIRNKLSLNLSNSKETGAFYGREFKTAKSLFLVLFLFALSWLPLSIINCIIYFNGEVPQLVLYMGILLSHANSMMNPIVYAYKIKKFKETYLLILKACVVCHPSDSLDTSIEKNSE

Adenosine receptor A2b = biological target: T3, Adenosine receptor A2b (Homo sapiens, UniProt P29275); test: Inverse agonist activity at human adenosine A2B receptor expressed in CHO cells assessed as inhibition of cAMP accumulation measured after 150 mins in presence of [3H]cAMP by scintillation counting method; format: functional, cell-based
T3 sequence (P29275 whole entry): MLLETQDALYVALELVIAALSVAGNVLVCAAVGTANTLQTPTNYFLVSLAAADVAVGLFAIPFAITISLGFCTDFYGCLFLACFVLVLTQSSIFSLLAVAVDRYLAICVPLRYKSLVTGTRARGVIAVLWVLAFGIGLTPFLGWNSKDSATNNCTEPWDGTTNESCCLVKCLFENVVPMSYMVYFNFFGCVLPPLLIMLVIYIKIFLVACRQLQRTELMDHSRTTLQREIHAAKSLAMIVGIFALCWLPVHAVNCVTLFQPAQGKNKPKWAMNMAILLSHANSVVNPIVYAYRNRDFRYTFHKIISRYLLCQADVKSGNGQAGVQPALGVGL

Adenosine receptor A1 = biological target: T4, Adenosine receptor A1 (Homo sapiens, UniProt P30542); test: Displacement of [3H]DPCPX from human adenosine A1 receptor expressed in CHO cell membranes measured after 90 mins by scintillation counting method
T4 sequence (P30542 whole entry): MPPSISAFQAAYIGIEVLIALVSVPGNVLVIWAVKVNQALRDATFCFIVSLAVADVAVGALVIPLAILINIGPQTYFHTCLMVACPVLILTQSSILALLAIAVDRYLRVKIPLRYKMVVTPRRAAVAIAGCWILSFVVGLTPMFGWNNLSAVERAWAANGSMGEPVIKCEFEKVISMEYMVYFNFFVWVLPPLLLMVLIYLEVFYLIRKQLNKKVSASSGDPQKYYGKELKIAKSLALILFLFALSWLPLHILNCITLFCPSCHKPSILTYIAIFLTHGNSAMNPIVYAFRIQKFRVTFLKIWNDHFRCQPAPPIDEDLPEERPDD
In short: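 Membranes came from CHO cells stably transfected with hA1 AR. Cells were scraped into ice-cold hypotonic buffer (5 mM Tris HCl, 1 mM EDTA, pH 7.4), homogenized, and spun at 40000g for 30 min at 4 °C. Membranes (50 μg protein/100 μL) were incubated with 1 nM [3H]-DPCPX and varied test concentrations at 25 °C for 90 min in 50 mM Tris HCl, pH 7.4.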

[2] = biological target: T5, Adenosine receptor A2b (Homo sapiens) (UniProt P29275); test: Inverse agonist activity at human adenosine A2B receptor expressed in CHO cells assessed as inhibition of cAMP accumulation at 10 uM measured after 150 mins in presence of [3H]cAMP by scintillation counting method relative to control; format: functional, cell-based
T5 sequence (whole entry): T3 sequence (P29275 whole entry)
In short: (§1)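 Transfected CHO cells (hA1, hA2B or hA3) were grown adherently in DMEM/F12 with 10% fetal calf serum, penicillin, streptomycin, 2 mM L-glutamine and 0.2 mg/mL G418 at 37 °C in 5% CO2. Test compounds were applied at 10 μM. cAMP is reported as percent of basal level (100%), given as mean ± SEM.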

[3] = biological target: T6, Adenosine receptor A1 (Homo sapiens) (UniProt P30542); test: Inverse agonist activity at human adenosine A1 receptor expressed in CHO cells assessed as inhibition of cAMP accumulation at 10 uM measured after 150 mins in presence of [3H]cAMP by scintillation counting method relative to control; format: functional, cell-based
T6 sequence (whole entry): T4 sequence (P30542 whole entry)
In short: as §1

Mus musculus [4] = species: Mus musculus; test: Analgesic activity in CD-1 mouse assessed as reduction in acetic acid-induced abdominal constrictions preincubated for 15 mins followed by acetic acid challenge measured for 30 mins by writhing test; format: functional; settings: for inhibition: Abdomen
In short: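 Mice received acetic acid ip to induce abdominal constrictions; vehicle-treated mice served as controls. Test agents were given over a dose range. ED50 (mg/kg) was derived from the dose–response curve, and dose dependence was analysed by one-way ANOVA.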

Mus musculus [5] = species: Mus musculus; test: Antinociceptive activity in CD-1 mouse assessed as increase in latency in response to heat stimulus measured for 15 mins by hot water tail immersion test; format: functional; settings: CD-1, 0.25 h
In short: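 Test agents were given to mice over a dose range before hot water tail immersion. ED50 (mg/kg) was derived from the dose–response curve, and the minimum effective dose was also noted.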

[6] = biological target: T7, Adenosine receptor A3 (Homo sapiens) (UniProt P0DMS8); test: Inverse agonist activity at human adenosine A3 receptor expressed in CHO cells assessed as inhibition of cAMP accumulation at 10 uM measured after 150 mins in presence of [3H]cAMP by scintillation counting method relative to control; format: functional, cell-based
T7 sequence (whole entry): T2 sequence (P0DMS8 whole entry)
In short: as §1

Adenosine receptor A2a [7] = biological target: T1, Adenosine receptor A2a; test: Inverse agonist activity at human adenosine A2A receptor expressed in CHO cells assessed as inhibition of cAMP accumulation measured after 150 mins in presence of [3H]cAMP by scintillation counting method; format: functional, cell-based
Adenosine receptor A2a [8] = biological target: T1, Adenosine receptor A2a; test: Antagonist activity against human adenosine A2A receptor expressed in CHO cells assessed as inhibition of CGS21680-stimulated cAMP accumulation measured after 150 mins in presence of [3H]cAMP by scintillation counting method; format: functional, cell-based
Adenosine receptor A2a [9] = biological target: T1, Adenosine receptor A2a; settings: CHO

T1 sequence (P29274 whole entry): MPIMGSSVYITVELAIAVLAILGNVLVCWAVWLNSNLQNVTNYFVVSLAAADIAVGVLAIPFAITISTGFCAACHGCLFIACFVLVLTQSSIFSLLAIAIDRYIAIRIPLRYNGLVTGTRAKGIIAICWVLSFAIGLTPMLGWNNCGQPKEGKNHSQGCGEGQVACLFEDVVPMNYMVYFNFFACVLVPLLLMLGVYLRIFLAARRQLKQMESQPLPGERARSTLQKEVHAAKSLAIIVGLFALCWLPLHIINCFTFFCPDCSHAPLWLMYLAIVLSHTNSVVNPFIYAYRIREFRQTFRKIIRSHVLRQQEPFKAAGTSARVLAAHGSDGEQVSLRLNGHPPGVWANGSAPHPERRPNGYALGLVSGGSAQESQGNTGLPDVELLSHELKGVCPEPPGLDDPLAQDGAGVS

| Compound | Ki (Adenosine receptor A2a [1]) [nM] | Ki (Adenosine receptor A3) [nM] | IC50 (Adenosine receptor A2b) [nM] | Ki (Adenosine receptor A1) [nM] | inhibition [2] [%] | inhibition [3] [%] | inhibition (Mus musculus [4]) | ED50 (Mus musculus [5]) [mg/kg] | inhibition [6] [%] | IC50 (Adenosine receptor A2a [7]) [nM] | IC50 (Adenosine receptor A2a [8]) [nM] | KiH (Adenosine receptor A2a [9]) [nM] | minimal effective dose (Mus musculus [5]; read-out: MED) [mg/kg] | ED50 (Mus musculus [4]; CD-1, Abdomen) [mg/kg] |
| --- | --- | --- | --- | --- | --- | --- | --- | --- | --- | --- | --- | --- | --- | --- |
| COc1ccc(CCNc2nc(N)c3nc(-c4ccco4)sc3n2)cc1OC | 91 | 824 | 95 | 221 |  |  |  |  |  |  |  |  |  |  |
| Nc1nc(NCCc2ccc(O)cc2)nc2nc(-c3ccco3)nn12 [ZM-241385] |  |  |  |  | 109 | 103 | Dose-dependent effect | > 10 | 101 |  |  |  |  |  |
| Nc1nc(NCCc2ccccc2)nc2sc(-c3ccco3)nc12 | 30 | 217 | 389 | 24 | 102 | 105 |  |  | 94 | 35 | 16 |  |  |  |
| Nc1nc(NCc2ccccc2)nc2sc(-c3ccco3)nc12 | 22 | 37 | 32 | 45 | 95 | 101 |  |  | 102 | 29 | 18 |  |  |  |
| CN1CC[C@]23c4c5ccc(O)c4O[C@H]2[C@@H](O)C=C[C@H]3[C@H]1C5 [MORPHINE] |  |  |  |  |  |  | Dose-dependent effect | 1.14 |  |  |  |  |  |  |
| Nc1nc(Nc2ccccc2)nc2sc(-c3ccco3)nc12 | 782 | 321 | 632 | 645 |  |  |  |  |  |  |  |  |  |  |
| COc1ccccc1CNc1nc(N)c2nc(-c3ccco3)sc2n1 |  |  |  |  | 94 | 106 | Dose-dependent effect |  | 91 |  |  | 5.23 | 0.01 |  |
| Nc1nc(NCCc2ccc(O)c(O)c2)nc2sc(-c3ccco3)nc12 | 40 | 546 | 18 | 39 |  |  |  |  |  |  |  |  |  |  |
| COc1cccc(CCNc2nc(N)c3nc(-c4ccco4)sc3n2)c1 | 17 | 287 | 47 | 0.92 |  |  |  |  |  |  |  |  |  |  |
| COc1ccc(CNc2nc(N)c3nc(-c4ccco4)sc3n2)cc1 |  |  |  |  | 97 | 100 |  |  | 104 |  |  |  |  |  |
| Nc1nc(NCCc2cccc(O)c2)nc2sc(-c3ccco3)nc12 | 16 | 76 | 25 | 0.23 |  |  |  |  |  |  |  |  |  |  |
| Nc1nc(NCCCc2ccccc2)nc2sc(-c3ccco3)nc12 | 58 | 1140 | 1770 | 49 |  |  |  |  |  |  |  |  |  |  |
| Nc1nc(NCCc2ccc(O)cc2)nc2sc(-c3ccco3)nc12 | 18 | 1880 | 482 | 37 | 92 | 102 |  |  | 101 | 25 | 21 |  |  |  |
| COc1ccc(CCNc2nc(N)c3nc(-c4ccco4)sc3n2)cc1 | 32 | 2650 | 553 | 61 | 103 | 93 |  |  | 105 | 42 | 31 |  |  |  |
| Nc1nc(NCc2cccc(O)c2)nc2sc(-c3ccco3)nc12 |  |  |  |  | 95 | 96 |  |  | 98 |  |  |  |  |  |
| COc1cccc(CNc2nc(N)c3nc(-c4ccco4)sc3n2)c1 |  |  |  |  | 99 | 104 | Dose-dependent effect | 0.926 | 106 |  |  | 6.71 |  | 0.158 |
